Assay outcomes (PubChem BioAssay)
M1 ag parental – counter-screen for M1 agonists: effect in parental CHO-K1 cells; Fluo-8 calcium fluorescence; scaled to maximal ATP response, vehicle zero; activation, % at 3 µM; 360,000 compounds, 0.48% hits; AID 602248; in the data active = activation above about 15%;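 also: untransfected CHO-K1 host cells lacking M1 receptor as counterscreen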
CHO-K1 Ca antag – nonselective inhibitor or artifact in parental CHO-K1 cells; AID 602250; inhibition, % at 3 µM; ATP-induced calcium, Fluo-8 fluorescence; 360,000 compounds, 0.6% hits;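 active = inhibition above a per-plate cutoff, the plate's mean sample inhibition plus 3 SD, cut at about 24% in these data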;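 also: 0% = DMSO plus EC80 ATP and 100% = DMSO alone without ATP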
M5 PAM – CHRM5 positive allosteric modulation; P08912; CHO-K1 hM5, Fluo-8 calcium, ACh EC20 PAM; 0% = ACh EC20, 100% = ACh EC100; activation, % at 3 µM; 360,000 compounds, 0.3% hits;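 active = activation above the run cutoff, the mean activation of all test compounds plus 3 SD, cut at about 18% in these data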
Target sequence (P08912 whole entry, looked up): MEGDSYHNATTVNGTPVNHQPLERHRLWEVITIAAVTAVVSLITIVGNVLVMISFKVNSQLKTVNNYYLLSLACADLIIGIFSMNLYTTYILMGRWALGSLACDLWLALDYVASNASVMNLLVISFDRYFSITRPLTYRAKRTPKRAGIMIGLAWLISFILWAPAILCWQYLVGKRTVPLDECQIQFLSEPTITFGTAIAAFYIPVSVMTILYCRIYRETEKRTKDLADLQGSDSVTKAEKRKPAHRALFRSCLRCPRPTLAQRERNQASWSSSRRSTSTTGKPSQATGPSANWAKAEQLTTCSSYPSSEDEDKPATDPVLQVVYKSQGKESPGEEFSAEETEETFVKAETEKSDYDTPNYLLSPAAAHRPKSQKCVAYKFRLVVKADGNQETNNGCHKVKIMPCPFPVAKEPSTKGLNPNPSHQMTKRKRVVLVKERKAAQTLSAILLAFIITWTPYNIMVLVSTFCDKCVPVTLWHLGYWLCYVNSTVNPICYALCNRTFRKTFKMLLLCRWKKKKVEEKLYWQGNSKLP
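Assay system: CHO-K1 hM5 cells / Incubation: Fluo-8 loading 80 min at 37 °C plus 30 min room temperature / Technique: Fluo-8 calcium dye fluorescence, kinetic read / Repeats: single replicate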
CHRM5 agonist – agonists of human muscarinic M5 receptor (CHRM5). activation, % at 3 µM. AID 624037. P08912. 360,000 compounds, 0.19% hits. CHO-K1 hM5 cells, Fluo-8 calcium fluorescence; 0% DMSO wells, 100% maximal acetylcholine response;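 active = activation above the run's mean over test compounds plus 3 SD, cut at about 23% in these data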;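 also: signal is peak over basal fluorescence ratio across the kinetic read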
M1 PAM parental – counter-screen for M1 PAMs: effect in parental CHO-K1 cells. ATP EC20, Fluo-8 calcium fluorescence; 0% at ATP EC20, 100% at ATP max. activation, % at 3 µM. AID 602247. 360,000 compounds, 0.02% hits;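 active = activation above the run cutoff, the mean activation of all test compounds plus 3 SD, cut at about 40% in these data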;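 also: peak over basal fluorescence ratio in a 140 s read after ATP addition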
CHRM5 antagonist – blocks acetylcholine activation of human M5 receptor. P08912. CHO-hM5 cells, Fluo-8 calcium fluorescence, ACh EC80. inhibition, % at 3 µM. 360,000 compounds, 0.59% hits. AID 624040;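 active = inhibition above a per-plate cutoff, the mean of that plate's test compounds plus 3 SD, cut at about 27% in these data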;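 also: 0% = acetylcholine EC80 with DMSO and 100% = DMSO without agonist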
An asterisk follows results filed as active. Compounds with a hit are over-represented: about 1.7% of the library has one in this group of screens.

SMILES	M1 ag parental	CHO-K1 Ca antag	M5 PAM	CHRM5 agonist	M1 PAM parental	CHRM5 antagonist
CCOC(=O)C1CCN(C(c2ccc(OC)c(OC)c2)c2sc3nc(C)nn3c2O)CC1 (stereo unspecified)	0	-3	-7	-2	-10	1
CCOC(=O)c1c(NC(=O)COC(=O)CCOc2ccc(OCC)cc2)sc(C(=O)N(C)C)c1C	1	-8	6	-3	8	1
CN1CCN(C2Cc3ccccc3Sc3ccc(Cl)cc32)CC1 (stereo unspecified)	7	20	-18	0	-4	54*
CCOc1cccc2cc(C(=O)NC(C)c3ccccc3)c(=N)oc12 (stereo unspecified)	0	4	1	-1	-12	-1
CC(=O)Nc1ccccc1OCC(=O)c1cc(C)n(Cc2cccs2)c1C	9	23	-17	6	2	30*
CCCC(=O)Nc1ccc(-c2csc(NNC(C)=O)n2)cc1	0	-2	21*	5	-12	-12
CCCCCc1nc2sc3c(c2c(=O)n1NC(=O)c1ccc([N+](=O)[O-])cc1)CC(C)(C)OC3	12	21	-16	0	0	34*
CCC(c1ccc(O)cc1)C(CC)c1ccc(O)cc1 (stereo unspecified)	0	7	-12	-1	5	7
O=C1CCN2C=Nc3cccc4ccc1c2c34	18*	-2	-3	9	-8	10
COc1ccccc1C(CNC(=O)c1cccc(S(=O)(=O)Nc2ccc(C)cc2)c1)N(C)C (stereo unspecified)	1	-8	-14	-7	-4	99*
CC(C)Oc1ccc(F)cc1-c1cc(C(=O)NC2CCCCC2)[nH]n1	1	4	-7	-3	0	5
Cc1noc(C)c1NC(=O)Nc1ccc2c(c1)C(=O)N([C@H](C)CO)C[C@@H](C)[C@@H](CN(C)S(=O)(=O)c1cn(C)cn1)OCCCC[C@H](C)O2	0	26*	2	1	10	2
Cc1ccc(C)c(CN2C(=O)NC3(CCCCCC3)C2=O)c1	3	-12	4	-3	9	1
CN(C)CCNC(=O)c1cccc(S(=O)(=O)Nc2ccc(F)cc2)c1	0	10	8	-4	-7	0
Cc1noc(/C=C/c2ccco2)c1S(=O)(=O)N1CCC(C(=O)N2c3ccccc3CC2C)CC1 (stereo unspecified)	0	26*	-6	-1	-9	5
COCC(CN1CCN(C2=NS(=O)(=O)c3ccccc32)CC1)OC(=O)c1ccccc1 (stereo unspecified)	1	-15	-4	-1	-17	10
CCOC(=O)C1CCN(S(=O)(=O)c2ccc(C)c(C)c2)CC1	17*	12	-3	-2	5	5
O=C(Nc1nnc([C@H]2C[C@H](O)[C@@H](CO)O2)s1)c1cccc(Oc2ccccc2)c1	0	25*	3	-2	-17	6
O=S(=O)(NC1CCCCC1)c1ccc(N2CCOCC2)nc1	19*	-4	-8	1	20	16
COc1cccc(CNC(=O)C2CC(=O)N(C3CCCCC3)C2)c1 (stereo unspecified)	1	-16	6	-1	22	1
CCOC(=O)c1c(N/C=C(\C#N)c2nc(-c3ccc(OC(C)=O)cc3)cs2)sc2c1CCC2	0	-7	23*	4	7	-12
Cc1ccc(NC(=S)Nc2ccc(Br)cc2)cc1	2	35*	-5	4	-5	12
CCN(CC)Cc1oc(-c2ccccc2)cc1C(=O)O	1	-17	3	2	-6	9
CCOc1cc(CNn2cnnc2)cc(Br)c1OCC(=O)NC(C)(C)C	0	-5	-3	-1	6	3
CC1=NN(c2ccccc2)C(=O)/C1=C\C=C1/N(C)c2ccccc2C1(C)C	32*	14	-16	36*	-2	18
CC(=O)Nc1ccc(Sc2ncccc2C(=O)Nc2ccc(F)cc2)cn1	37*	12	-14	50*	-15	15
CCOC(=O)c1ccc(NC(=O)CSc2nnc(-c3cccs3)n2CC)cc1	11	-4	-2	3	11	1
